Measurements of several laboratories.
Compare with care: the assays were run in different laboratories. pIC50: −log10 of the molar value.
Observed: cell growth or viability

COc1cc2c(OC)nc3c4cc5c(cc4cc(OCCN4CCC(N6CCCCC6)CC4)c3c2cc1OC)OCO5 — GI50 (HCT-116; MTT): 11 µM
CC[C@H](C)C(=O)O[C@H]1C[C@H](O)C=C2C=C[C@H](C)[C@H](CC[C@@H](O)C[C@@H](O)CC(=O)O)[C@H]21 — pIC50 (HCT-116; SRB; 72 h): 5.45
C/C=C(/C)C(=O)O[C@@H]1[C@H](OC(C)=O)c2c(ccc3ccc(=O)oc23)OC1(C)C — pIC50 (HCT-116; WST-1): 4.25
O=c1[nH]cc(F)c(=O)[nH]1 — CC50 (AGS; crystal violet; 72 h): 769 µM
COc1cc2c(OC)nc3c4cc5c(cc4cc(OC(C)=O)c3c2cc1OC)OCO5 — GI50 (HCT-116; MTT): 1.3 µM
COC(=O)c1c(C)ncn1CC(c1c[nH]c2cc(Br)ccc12)c1c[nH]c2cc(Br)ccc12 — CC50 (DH82; MTS; 24 h): > 20 µM
COC(=O)[C@]1(O)C[C@@H](O)[C@@H](O)[C@H](OC(=O)/C=C/c2ccc(O)c(O)c2)C1 — pIC50 (HCT-116; WST-1): 4.51
CCOC(=O)c1c(C)ncn1CC(c1cn(C)c2ccc([N+](=O)[O-])cc12)c1cn(C)c2ccc([N+](=O)[O-])cc12 — CC50 (DH82; MTS; 24 h): > 20 µM
CC(=O)OC1c2c(ccc3ccc(=O)oc23)OC(C)(C)C1OC(=O)C(C)(O)C(C)O (centres unmarked) — pIC50 (HCT-116; WST-1): 4.79
CCc1ncn(CC(c2c[nH]c3ccc(C)cc23)c2c[nH]c3ccc(C)cc23)c1C(=O)OC — CC50 (DH82; MTS; 24 h): > 20 µM
COc1ccc(S(=O)(=O)ON=C2C=C(C)C(=O)C(C)=C2)cc1 — CC50 (HCT-116): 7.4 µM
